# Source: ChEMBL document CHEMBL1138683 (J Med Chem, 2004)
# Experiments:
# Rattus norvegicus [1] = test: Anticonvulsant activity after oral administration of 50 mg/kg dose after 30 min in rats; +++ means 75% of the animals protected; assay type: functional, organism-based; design: dose 50 mg/kg
# Outline: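 Rats dosed orally with compound dissolved or suspended in 0.5% methylcellulose (0.04 mL per 10 g body weight). Anticonvulsant protection (MES or scMet) and toxicity scored at 15 min, 30 min, 1 h, 2 h and 4 h after dosing. Graded in steps of 25% of animals protected or showing toxicity.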
# Mus musculus [2] = test: Anti convulsant activity administered intra peritoneally to mouse for subcutaneous metrazol test at 0.5 hr with dose of 30 mg/kg; 0/1= No of animals protected /No of animals tested; assay type: functional
# Rattus norvegicus [3] = test: Quantitative Anticonvulsant activity administered orally to rat for protective index in maximal electro shock test;TD50/ED50; assay type: functional
# Outline: (§1)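 Oral dosing in rats with compound dissolved or suspended in 0.5% methylcellulose (0.04 mL per 10 g body weight). […] Protective index taken as TD50/ED50 for each test.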
# Rattus norvegicus [4] = test: Quantitative Anticonvulsant activity administered orally to rat for subcutaneous metrazol test; assay type: functional; outline: as §1
# Mus musculus [5] = test: Anti convulsant activity administered intra peritoneally to mouse at maximal electroshock test at 4 hr after the drug administered with dose of 100 mg/kg; 0/3= No of animals protected /No of animals tested; assay type: functional
# Mus musculus [6] = test: Quantitative Anticonvulsant activity administered intraperitoneally to mouse for protective index in maximal electro shock test;TD50/ED50; assay type: functional
# Outline: (§2)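 Mice dosed intraperitoneally with compound dissolved or suspended in 0.5% methylcellulose (0.01 mL per gram body weight). […] Protective index calculated as TD50/ED50 for each seizure test.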
# [7] = Anti convulsant activity administered intra peritoneally to mouse for toxicity at 0.5 hr with dose of 100 mg/kg; 0/8= No of animals exhibiting toxicity /No of animals tested; assay type: organism-based; design: dose 100 mg/kg; conditions: in vivo, ip
# Mus musculus [8] = test: Anti convulsant activity administered intra peritoneally to mouse for subcutaneous metrazol test at 0.5 hr with dose of 300 mg/kg; 1/1= No of animals protected /No of animals tested; assay type: functional
# Rattus norvegicus [9] = test: Quantitative Anticonvulsant activity administered orally to rat for toxicity; assay type: functional; conditions: po; outline: as §1
# Rattus norvegicus [10] = test: Anticonvulsant activity after oral administration of 100 mg/kg dose after 1 hr in rats; + means 25% of the animals protected; assay type: functional, organism-based; design: dose 100 mg/kg
# Outline: (§3)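 Oral dosing of rats at a single dose, compound dissolved or suspended in 0.5% methylcellulose. Protection in the MES or scMet test checked 15 min, 30 min, 1 h, 2 h and 4 h after dosing. Scored as 25/50/75/100% of animals protected (+ to ++++), – for none.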
# Mus musculus [11] = test: Anti convulsant activity administered intra peritoneally to mouse at maximal electroshock test at 0.5 h after the drug administered with dose of 30 mg/kg; 0/1= No of animals protected /No of animals tested; assay type: functional
# [12] = Quantitative Anticonvulsant activity administered intraperitoneally to mouse for toxicity; conditions: in vivo, ip; outline: as §2
# [13] = Anti convulsant activity administered intra peritoneally to mouse for toxicity at 4 hr with dose of 300 mg/kg; 1/2= No of animals exhibiting toxicity /No of animals tested; assay type: organism-based; design: dose 300 mg/kg; conditions: in vivo, ip
# [14] = Anti convulsant activity administered intra peritoneally to mouse for toxicity at 0.5 hr with dose of 30 mg/kg; 0/4= No of animals exhibiting toxicity /No of animals tested; assay type: organism-based; design: dose 30 mg/kg; conditions: in vivo, ip
# Mus musculus [15] = test: Anti convulsant activity administered intra peritoneally to mouse for subcutaneous metrazol test at 4 hr after the drug administered with dose of 30 mg/kg; 0/1= No of animals protected /No of animals tested; assay type: functional; conditions: route intraperitoneal
# Mus musculus [16] = test: Anti convulsant activity administered intra peritoneally to mouse at maximal electroshock test at 0.5 hr after the drug administered with dose of 300 mg/kg; 1/1= No of animals protected /No of animals tested; assay type: functional
# Mus musculus [17] = test: Quantitative Anticonvulsant activity administered intraperitoneally to mouse for protective index in subcutaneous metrazol test; assay type: functional; outline: as §2
# [18] = Anti convulsant activity administered intra peritoneally to mouse for toxicity at 4 hr with dose of 30 mg/kg; 0/2= No of animals exhibiting toxicity /No of animals tested; assay type: organism-based; design: dose 30 mg/kg; conditions: in vivo, ip
# Mus musculus [19] = test: Anti convulsant activity administered intra peritoneally to mouse for subcutaneous metrazol test at 4 hr with dose of 300 mg/kg; 1/1= No of animals protected /No of animals tested; assay type: functional
# Mus musculus [20] = test: Quantitative Anticonvulsant activity administered intraperitoneally to mouse for subcutaneous metrazol test; assay type: functional; outline: as §2
# Rattus norvegicus [21] = test: Anticonvulsant activity after oral administration of 30 mg/kg dose after 30 min in rats; ++ means 50% animals protected; assay type: functional, organism-based; design: dose 30 mg/kg; outline: as §3
# [22] = Anti convulsant activity administered intra peritoneally to mouse for toxicity at 0.5 hr with dose of 300 mg/kg; 4/4= No of animals exhibiting toxicity /No of animals tested; assay type: organism-based; design: dose 300 mg/kg; conditions: in vivo, ip
# Rattus norvegicus [23] = test: Anticonvulsant activity after oral administration of 30 mg/kg dose after 1 hr in rats; ++means 50% animals protected; assay type: functional, organism-based; design: dose 30 mg/kg; outline: as §3
# [24] = Anti convulsant activity administered intra peritoneally to mouse for toxicity at 4 hr with dose of 100 mg/kg; 0/4= No of animals exhibiting toxicity /No of animals tested; assay type: organism-based; design: dose 100 mg/kg; conditions: in vivo, ip
# Rattus norvegicus [25] = test: Anticonvulsant activity after oral administration of 50 mg/kg dose after 15 min in rats; ++++means 100% of the animals protected; assay type: functional, organism-based; design: dose 50 mg/kg; outline: as §3
# Rattus norvegicus [26] = test: Quantitative Anticonvulsant activity administered orally to rat at maximal electro shock test; the interval in parenthesis stands for 95% confidence interval; assay type: functional; conditions: po; outline: as §1
# Mus musculus [27] = test: Anti convulsant activity administered intra peritoneally to mouse at maximal electroshock test at 4 hr after the drug administered with dose of 300 mg/kg; 0/1= No of animals protected /No of animals tested; assay type: functional
# Rattus norvegicus [28] = test: Quantitative Anticonvulsant activity administered orally to rat for protective index in subcutaneous metrazol test; assay type: functional; outline: as §1
# Mus musculus [29] = test: Anti convulsant activity administered intra peritoneally to mouse for subcutaneous metrazol test at 4 hr after the drug administered with dose of 100 mg/kg; 0/1= No of animals protected /No of animals tested; assay type: functional
# Mus musculus [30] = test: Anti convulsant activity administered intra peritoneally to mouse at maximal electroshock test at 4 hr after the drug administered with dose of 30 mg/kg; 0/1= No of animals protected /No of animals tested; assay type: functional
# Mus musculus [31] = test: Anti convulsant activity administered intra peritoneally to mouse for toxicity at 4 hr with dose of 30 mg/kg; 2/3= No of animals exhibiting toxicity /No of animals tested; assay type: functional
# Mus musculus [32] = test: Anti convulsant activity administered intra peritoneally to mouse at maximal electroshock test at 4 hr after the drug administered with dose of 300 mg/kg; 1/1= No of animals protected /No of animals tested; assay type: functional
# [33] = Anti convulsant activity administered intra peritoneally to mouse for toxicity at 4 hr with dose of 300 mg/kg; 2/2= No of animals exhibiting toxicity /No of animals tested; assay type: organism-based; design: dose 300 mg/kg; conditions: in vivo, ip
# [34] = Anti convulsant activity administered intra peritoneally to mouse for toxicity at 4 hr with dose of 100 mg/kg; 4/4= No of animals exhibiting toxicity /No of animals tested; assay type: organism-based; design: dose 100 mg/kg; conditions: in vivo, ip
# Mus musculus [35] = test: Anti convulsant activity administered intra peritoneally to mouse for toxicity at 4 hr with dose of 30 mg/kg; 1/3= No of animals exhibiting toxicity /No of animals tested; assay type: functional
# [36] = Anti convulsant activity administered intra peritoneally to mouse for toxicity at 0.5 hr with dose of 100 mg/kg; 7/8= No of animals exhibiting toxicity /No of animals tested; assay type: organism-based; design: dose 100 mg/kg; conditions: in vivo, ip
# Mus musculus [37] = test: Anti convulsant activity administered intra peritoneally to mouse for subcutaneous metrazol test at 4 hr with dose of 300 mg/kg; 0/1= No of animals protected /No of animals tested; assay type: functional
# [38] = Anti convulsant activity administered intra peritoneally to mouse for toxicity at 4 hr with dose of 100 mg/kg; 1/4= No of animals exhibiting toxicity /No of animals tested; assay type: organism-based; design: dose 100 mg/kg; conditions: in vivo, ip
# Rattus norvegicus [39] = test: Anticonvulsant activity after oral administration of 30 mg/kg dose after 4 hr in rats; + means 25% of the animals protected; assay type: functional, organism-based; design: dose 30 mg/kg; outline: as §3
# [40] = Anti convulsant activity administered intra peritoneally to mouse for toxicity at 4 hr with dose of 300 mg/kg; 1/4= No of animals exhibiting toxicity /No of animals tested; assay type: organism-based; design: dose 300 mg/kg; conditions: in vivo, ip
# Mus musculus [41] = test: Anti convulsant activity administered intra peritoneally to mouse for toxicity at 4 hr with dose of 30 mg/kg; 0/3= No of animals exhibiting toxicity /No of animals tested; assay type: functional
# Mus musculus [42] = test: Anti convulsant activity administered intra peritoneally to mouse for subcutaneous metrazol test at 0.5 h with dose of 300 mg/kg; 0/1= No of animals protected /No of animals tested; assay type: functional
# [43] = Anti convulsant activity administered intra peritoneally to mouse for toxicity at 0.5 hr with dose of 300 mg/kg; 2/4= No of animals exhibiting toxicity /No of animals tested; assay type: organism-based; design: dose 300 mg/kg; conditions: in vivo, ip
# Mus musculus [44] = test: Anti convulsant activity administered intra peritoneally to mouse at maximal electroshock test at 0.5 h after the drug administered with dose of 300 mg/kg; 0/1= No of animals protected /No of animals tested; assay type: functional
# [45] = Anti convulsant activity administered intra peritoneally to mouse for toxicity at 0.5 hr with dose of 300 mg/kg; 1/4= No of animals exhibiting toxicity /No of animals tested; assay type: organism-based; design: dose 300 mg/kg; conditions: in vivo, ip
# [46] = Anti convulsant activity administered intra peritoneally to mouse for toxicity at 4 hr with dose of 300 mg/kg; 0/2= No of animals exhibiting toxicity /No of animals tested; assay type: organism-based; design: dose 300 mg/kg; conditions: in vivo, ip
# Mus musculus [47] = test: Anti convulsant activity administered intra peritoneally to mouse at maximal electroshock test at 0.5 hr after the drug administered with dose of 100 mg/kg; 0/3= No of animals protected /No of animals tested; assay type: functional
Structure (SMILES),Activity (Mus musculus [2]),Activity (Mus musculus [5]),Toxicity [7],Activity (Mus musculus [11]),Toxicity [14],Activity (Mus musculus [15]),Activity (Mus musculus [16]),Toxicity [18],Toxicity [22],Toxicity [24],Activity (Mus musculus [27]),Activity (Mus musculus [29]),Activity (Mus musculus [30]),Activity (Mus musculus [37]),Activity (Mus musculus [42]),also measured
CONC(=O)C1C(C)(C)C1(C)C,0,0,0,0,0,0,1,0,4,0,0,0,0,–,–,Activity (Rattus norvegicus [1]): 25% of the animals protected; Ratio (Rattus norvegicus [3]): 3.1; ED50 (Rattus norvegicus [4]): 35 mg/kg; Ratio (Mus musculus [6]): 1.4 mg/kg; Activity (Mus musculus [8]): 1; ED50 (Rattus norvegicus [9]): 333 mg/kg; Activity (Rattus norvegicus [10]): 25% of the animals protected; TD50 [12]: 116 mg/kg; Toxicity [13]: 1; Anticonvulsant (Mus musculus [17]): 2.2; Activity (Mus musculus [19]): 1; ED50 (Mus musculus [20]): 74 mg/kg; Activity (Rattus norvegicus [21]): 25% of the animals protected; Activity (Rattus norvegicus [23]): 25% of the animals protected; Anticonvulsant Activity (Rattus norvegicus [25]): 100% of the animals protected; ED50 (Rattus norvegicus [26]): 108 mg/kg; Activity (Rattus norvegicus [28]): 9.5; Activity (Mus musculus [31]): 2
CC1(C)C(C(=O)N=C(N)N)C1(C)C,0,0,–,0,0,0,1,0,4,–,–,–,0,–,–,Activity (Mus musculus [32]): 1; Toxicity [33]: 2; Toxicity [34]: 4; Activity (Mus musculus [35]): 1; Toxicity [36]: 7
CC1(C)C(C(=O)NN)C1(C)C,0,0,0,0,0,0,1,0,–,–,–,0,0,0,0,Toxicity [38]: 1; Activity (Rattus norvegicus [39]): 25% of the animals protected; Toxicity [40]: 1; Activity (Mus musculus [41]): 0; Toxicity [43]: 2
CC1(C)C(C(=O)NO)C1(C)C,0,0,0,0,0,0,–,0,–,0,0,0,0,0,0,Activity (Mus musculus [44]): 0; Toxicity [45]: 1; Toxicity [46]: 0; Activity (Mus musculus [47]): 0
